Measured values as given in ChEMBL document CHEMBL1126047, “Novel non-nucleoside inhibitors of HIV-1 reverse transcriptase. 2. Tricyclic pyridobenzoxazepinones and dibenzoxazepinones” (J Med Chem, 1992).

What was measured:
[1] = molecular target: Human immunodeficiency virus type 1 reverse transcriptase (Human immunodeficiency virus 1) (UniProt Q72547); test: Inhibition of HIV-1 reverse transcriptase at a concentration of 1 uM
Summary of the method: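 Recombinant p66/p51 heterodimer RT (>95% homogeneous) at 0.5 nM, with poly(rC):oligo(dG) 0.8 µg/mL and 500 nM [3H]dGTP. Compound in DMSO, diluted in buffer; enzyme-started, 1 h at room temperature. TCA/pyrophosphate-precipitated product filtered and counted; inhibition versus no-compound reactions.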

[2] = molecular target: Human immunodeficiency virus type 1 reverse transcriptase (Human immunodeficiency virus 1, UniProt Q72547); test: In vitro inhibitory activity against HIV-1 reverse transcriptase.
T-cell = test: In vitro inhibitory activity against HIV-1(IIIB) replication in human T-cells (c8166).; type: functional, cell-based
Summary of the method: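 CD4+ human T-cell line c8166 infected with HIV-1 IIIB. Syncytia formation scored, with IC50 taken as the concentration giving a 50% reduction in centers of syncytia.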

Compound	inhibition [1]	IC50 [2]	IC50 (T-cell)
CCCN1C(=O)c2ccccc2Sc2ccccc21	77%	0.4 µM	–
CN1C(=O)c2cccnc2Oc2cc(N)ccc21	0%	–	–
CCN1C(=O)c2cccnc2Oc2cc(C)cc(C#N)c21	96%	0.019 µM	–
CCCN1C(=O)c2cc(N)ccc2Oc2c(C)cc(C)cc21	52%	0.9 µM	–
CN1C(=O)c2cccnc2Oc2cccc(C#N)c21	29%	–	–
Cc1cc(C)c2c(c1)Oc1ccc(O)cc1C(=O)N2C	80%	0.063 µM	0.088 µM
CCCN1C(=S)c2ccccc2Oc2ccccc21	46%	2.2 µM	–
CN1C(=O)c2cccnc2Oc2cc([N+](=O)[O-])ccc21	0%	–	–
Cc1cc(C)c2c(c1)Oc1ncc(N)cc1C(=O)N2C	92%	0.046 µM	0.115 µM
CCCN1C(=O)c2cc(N)ccc2Oc2ccc(C)cc21	53%	–	–
CCN1C(=O)c2cc(N)ccc2Oc2cc(C)cc(C)c21	95%	0.043 µM	–
Cc1ccc2c(c1)Oc1ncc(N)cc1C(=O)N2C	57%	0.25 µM	–
CCN1C(=O)c2cc(N)ccc2Oc2ccc(C)cc21	76%	0.24 µM	–
CCCN1C(=O)c2ccccc2Oc2ccccc21	72%	0.375 µM	–
CN1C(=O)c2ccccc2Oc2ccccc21	20%	–	–
Cc1cc(C)c2c(c1)Oc1ccc(N)cc1C(=O)N2C	95%	0.02 µM	–
CCN1C(=O)c2cc(N)ccc2Oc2cccc(C)c21	90%	0.06 µM	–
CCN1C(=O)c2cccnc2Oc2cc(C)cc(N)c21	73%	0.132 µM	–
CN1C(=O)c2cc(N)ccc2Oc2ccccc21	73%	0.18 µM	–
COC(=O)c1cc(C)cc2c1N(C)C(=O)c1cccnc1O2	95%	0.022 µM	–
CCCN1C(=O)c2cccnc2Oc2ncccc21	5%	–	–
Cc1ccc2c(c1)Oc1ccc(N)cc1C(=O)N2C	96%	0.03 µM	–

Compound	inhibition [1]	IC50 [2]	IC50 (T-cell)
COc1ccc2c(c1)Oc1ncccc1C(=O)N2C	24%	–	–
Cc1ccc2c(c1)Oc1ccc(O)cc1C(=O)N2C	58%	0.64 µM	–
CCN1C(=O)c2cccnc2Oc2cccc(N)c21	33%	–	–
Cc1ccc2c(c1)Oc1ccccc1C(=O)N2C	66%	0.6 µM	–
CCCN1C(=O)c2cc(N)ccc2Oc2cccc(C)c21	70%	0.26 µM	–
C=CCN1C(=O)c2cccnc2Oc2ccccc21	40%	–	–
CSCCN1C(=O)c2ccccc2Oc2nc(Cl)ccc21	79%	0.072 µM	–
Cc1ccc2c(c1)Oc1ncccc1C(=O)N2C	43%	–	–
CCN1C(=O)c2cc([N+](=O)[O-])ccc2Oc2ccccc21	23%	–	–
CCCN1C(=O)c2ccccc2[S+]([O-])c2ccccc21 (configuration not stated)	20%	–	–
CCN1C(=O)c2ccccc2Oc2nc(Cl)ccc21	35%	–	–
Cc1cccc2c1N(C)C(=O)c1ccccc1O2	36%	–	–
Cc1cc2c(c(C(N)=O)c1)N(C)C(=O)c1cccnc1O2	31%	–	–
CC(C)CN1C(=O)c2ccccc2Oc2ncccc21	29%	–	–
CCN1Cc2ccccc2Oc2ccccc21	12%	–	–
O=C1Nc2ccccc2Oc2ccccc21	30%	–	–
CCN1C(=O)c2cc(N)ccc2Oc2ccccc21	82%	0.145 µM	–
Cc1cc(C#N)c2c(c1)Oc1ncccc1C(=O)N2C	88%	0.055 µM	–
CCCN1C(=O)c2cc(N)ccc2Oc2cc(C)c(C)cc21	87%	0.165 µM	–
CCN1C(=O)c2cccnc2Oc2cc(C)cc([N+](=O)[O-])c21	85%	0.031 µM	–
C=CCN1C(=O)c2ccccc2Oc2ccccc21	58%	0.465 µM	–
CC(C)N1C(=O)c2ccccc2Oc2ccccc21	73%	0.34 µM	–

Compound	inhibition [1]	IC50 [2]	IC50 (T-cell)
CN(C)c1ccc2c(c1)Oc1ncccc1C(=O)N2C	34%	–	–
CCCN1C(=O)c2cccnc2Oc2ccccc21	31%	–	–
Cc1cc(C)c2c(n1)Oc1ccccc1C(=O)N2C	25%	–	–
CCN1C(=O)c2ccccc2Oc2ccccc21	54%	0.56 µM	–
Cc1cc2c(c(C(=O)O)c1)N(C)C(=O)c1cccnc1O2	0%	–	–
CCN1C(=O)c2cc(N)cnc2Oc2cc(C)c(C)cc21	83%	0.071 µM	–
CN1C(=O)c2cc(CN)ccc2Oc2ccccc21	0%	–	–
CCN1C(=O)c2cccnc2Oc2cccc([N+](=O)[O-])c21	58%	0.343 µM	–
CN1C(=O)c2ccccc2Oc2cc(N)ccc21	20%	–	–
CN1C(=O)c2ccc(N)cc2Oc2ccccc21	19%	–	–
Cc1cc(C)c2c(c1)Oc1ccccc1C(=O)N2C	86%	0.057 µM	0.038 µM
CON1C(=O)c2ccccc2Oc2ccccc21	36%	–	–
Cc1cc2c(c(S(C)(=O)=O)c1)N(C)C(=O)c1cccnc1O2	27%	–	–
Cc1cc(CO)c2c(c1)Oc1ncccc1C(=O)N2C	39%	–	–
Cc1cc2c(cc1C)N(C(C)C)C(=O)c1cc(N)cnc1O2	89%	0.045 µM	–
Cc1cccc2c1NC(=O)c1cc(N)ccc1O2	31%	–	–
CCN1C(=O)c2cccnc2Oc2cc(C)cc(C)c21	92%	0.029 µM	–
CCCN1C(=O)c2cc(N)ccc2Oc2cc(C)ccc21	84%	0.13 µM	–
CCN1C(=S)c2cccnc2Oc2cc(C)cc(C)c21	82%	0.09 µM	–
CN1C(=O)c2cccnc2Oc2ccccc21	23%	–	–
CNc1ccc2c(c1)C(=O)N(C)c1ccccc1O2	40%	–	–
CN1C(=O)c2cccnc2Oc2cc(O)ccc21	14%	–	–

Compound	inhibition [1]	IC50 [2]	IC50 (T-cell)
CCN1C(=O)c2cc(N)cnc2Oc2cc(C)cc(C)c21	93%	0.027 µM	0.054 µM
CN1C(=O)c2ccccc2Oc2ncccc21	2%	–	–
CN1C(=O)c2ccccc2Oc2nc(Cl)ccc21	21%	–	–
Cc1ccc2c(c1)Oc1ccc(C#N)cc1C(=O)N2C	69%	0.28 µM	–
Cc1cc(C)c2c(c1)Oc1ccccc1C(=O)N2	39%	–	–
Cc1cc(N)c2c(c1)Oc1ncccc1C(=O)N2C	53%	1 µM	–
CCN1C(=O)c2cccnc2Oc2ccccc21	25%	–	–
O=C1c2ccccc2Oc2ccccc2N1O	15%	–	–
COC(=N)c1cc(C)cc2c1N(C)C(=O)c1cccnc1O2	0%	–	–
Cc1cc2c(c([N+](=O)[O-])c1)N(C)C(=O)c1cccnc1O2	85%	0.023 µM	–
CN1C(=O)c2cc(C#N)ccc2Oc2ccccc21	12%	–	–
Cc1ccc2c(c1)Oc1ncccc1C(=O)N2	5%	–	–
CCCN1C(=O)c2ccccc2Oc2nc(Cl)ccc21	68%	0.21 µM	–
CCCN1C(=O)c2ccccc2S(=O)(=O)c2ccccc21	31%	–	–
CN1C(=O)c2cccnc2Oc2cc(F)ccc21	3%	–	–
CCCN1C(=O)c2cc(N)ccc2Oc2ccc(C)c(C)c21	63%	0.67 µM	–
Cc1cc2c(cc1C)N(C)C(=O)c1cc(N)cnc1O2	72%	0.322 µM	–
Cc1cc(C)c2c(c1)Oc1ccc(C#N)cc1C(=O)N2C	77%	0.05 µM	0.031 µM
Cc1ccc2c(c1)Oc1ncc([N+](=O)[O-])cc1C(=O)N2C	0%	–	–
